Test results from ChEMBL document CHEMBL1275487, “Reduced biocide susceptibility in Candida albicans biofilms” (Antimicrob Agents Chemother, 2008).

How the values were obtained:
[1] = test system: Candida albicans; assay: Antifungal activity against Candida albicans DAY 185 assessed as inhibition of biofilm formation after 24 hrs by XTT reduction assay; type: functional, organism-based
Procedure, shortened: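 Biocides were added to the wells at the time of inoculation in 96-well polystyrene plates (RPMI-MOPS, 10^6 to 10^7 cells/well) and incubated 24 h at 30°C (H2O2 1 to 1,000 mM; EtOH 0.05 to 50%; SDS 0.0004 to 0.4%). XTT reduction was then read. EC50 and EC80 are the concentrations giving 50% and 80% OD reduction versus no-drug controls. Triplicate, two occasions.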

[2] = test system: Candida albicans; assay: Antifungal activity against Candida albicans DAY 185 assessed as decrease mature biofilm burden after 24 hrs by XTT reduction assay; type: functional, organism-based
Procedure, shortened: (§1)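 Biofilms formed in 96-well polystyrene plates in RPMI-MOPS, inoculum 10^6 to 10^7 cells/well, 24 h at 30°C, then washed twice with PBS. Biocides were added with fresh medium to the 24 h mature biofilms (H2O2 1 to 1,000 mM; EtOH 0.05 to 50%; SDS 0.0004 to 0.4%). After a further 24 h at 30°C, metabolic activity was read by XTT reduction. EC50 and EC80 are the concentrations giving 50% and 80% reduction in OD versus no-drug controls. Triplicate, two occasions.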

[3] = test system: Candida albicans; assay: Antifungal activity against Candida albicans K1 assessed as decrease mature biofilm burden after 24 hrs by XTT reduction assay; type: functional, organism-based; procedure, shortened: as §1
[4] = test system: Candida parapsilosis; assay: Antifungal activity against Candida parapsilosis 5986 assessed as decrease mature biofilm burden after 24 hrs by XTT reduction assay; type: functional, organism-based; procedure, shortened: as §1
[5] = test system: Nakaseomyces glabratus; assay: Antifungal activity against Candida glabrata 5740 assessed as decrease mature biofilm burden after 24 hrs by XTT reduction assay; type: functional, organism-based; procedure, shortened: as §1
[6] = test system: Candida albicans; assay: FICI in Candida albicans DAY 185 after 24 hrs in presence of fluconazole; type: functional
Procedure, shortened: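 Checkerboard format on 24 h mature biofilms, with each biocide combined with fluconazole (0.0625 to 1,000 μg/ml). Incubation was 24 h with the combination, followed by an XTT reduction readout against no-drug controls. Fractional inhibitory concentration indices were calculated to gauge how each biocide affects fluconazole activity.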

[7] = test system: Candida albicans; assay: Antifungal activity against Candida albicans DAY 185 grown as planktonic cells by CLSI method; type: functional
Procedure, shortened: (§2)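 Planktonic biocide MICs were determined by CLSI broth microdilution using CLSI endpoints, with the standard CLSI inoculum (0.5 × 10^3 to 2.5 × 10^3 CFU/ml) in RPMI-MOPS. Triplicate, two occasions.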

[8] = test system: Candida albicans; assay: Antifungal activity against Candida albicans K1 grown as planktonic cells by CLSI method; type: functional; procedure, shortened: as §2
[9] = test system: Candida parapsilosis; assay: Antifungal activity against Candida parapsilosis 5986 grown as planktonic cells by CLSI method; type: functional; procedure, shortened: as §2
[10] = test system: Nakaseomyces glabratus; assay: Antifungal activity against Candida glabrata 5740 grown as planktonic cells by CLSI method; type: functional; procedure, shortened: as §2
[11] = test system: Candida albicans; assay: Antifungal activity against Candida albicans DAY 185 grown as planktonic cells using 10^6 to 10^7 cells by CLSI method; type: functional, organism-based
Procedure, shortened: (§3)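 Planktonic susceptibility was tested by the CLSI method with the inoculum raised to the mature-biofilm cell density (10^6 to 10^7 cells/well) in RPMI-MOPS. EC50 and EC80 values were derived. Triplicate, two occasions.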

[12] = test system: Candida albicans; assay: Antifungal activity against Candida albicans K1 grown as planktonic cells using 10^6 to 10^7 cells by CLSI method; type: functional, organism-based; procedure, shortened: as §3
[13] = test system: Candida parapsilosis; assay: Antifungal activity against Candida parapsilosis 5986 grown as planktonic cells using 10^6 to 10^7 cells by CLSI method; type: functional, organism-based; procedure, shortened: as §3
[14] = test system: Nakaseomyces glabratus; assay: Antifungal activity against Candida glabrata 5740 grown as planktonic cells using 10^6 to 10^7 cells by CLSI method; type: functional, organism-based; procedure, shortened: as §3

Compound	EC50 [1] [%]	EC80 [1] [%]	EC50 [2] [%]	EC80 [2] [%]	EC50 [3] [%]	EC80 [3] [%]	EC50 [4] [%]	EC80 [4] [%]	EC50 [5] [%]	EC80 [5] [%]	fractional inhibitory concentration index (FICI) [6]	MIC [7] [%]	MIC [8] [%]	MIC [9] [%]	MIC [10] [%]	EC50 [11] [%]	EC80 [11] [%]	EC50 [12] [%]	EC80 [12] [%]	EC50 [13] [%]	other results
CCCCCCCCCCCCOS(=O)(=O)[O-].[Na+] [SODIUM LAURYL SULFATE]	0.05	0.1	0.15	0.15	0.05	0.1	0.05	0.1	0.05	0.05	1	0.01	0.01	0.01	0.01	0.05	0.05	0.03	0.05	0.03	EC80 [13]: 0.05%; EC50 [14]: 0.03%; EC80 [14]: 0.03%
CCO [ALCOHOL]	35	35	35	40	25	25	25	25	25	25	<0.5	3	1.5	1.5	3	6	13	6	13	6	EC80 [13]: 6%; EC50 [14]: 13%; EC80 [14]: 13%
